Data on 18 compounds can be found in ChEMBL document CHEMBL1148134, “Differentiation- and apoptosis-inducing activities by pentacyclic triterpenes on a mouse melanoma cell line” (J Nat Prod, 2002).

Activity calls are given as the source filed them. No cut-off for these calls is given here.

The subject of the first test is B16. Kind of test: Induction of apoptosis in mouse B16 2F2 cells assessed as condensation and fragmentation of nuclei at 10 uM after 48 hrs by Hoechst 33258 staining based fluorescence microscopy. Format: functional.
Details: not given
In outline:
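B16 2F2 cells held with or without triterpene at 10 µM for 48 h, collected, washed in PBS, fixed in 1% glutaraldehyde, then stained 30 min with 50 µM Hoechst 33258. Nuclear condensation/fragmentation scored by fluorescence microscopy, apoptotic cells counted manually on at least 200 cells.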
`C=C(C)[C@@H]1CC[C@]2(C=O)CC[C@]3(C)[C@H](CC[C@@H]4[C@@]5(C)CC[C@H](O)C(C)(C)[C@@H]5CC[C@]43C)[C@@H]12` [BETULINALDEHYDE]: the Activity is recorded as 70.4%.

Another test relates to B16. Kind of test: Induction of melanogenesis in mouse B16 2F2 cells assessed as intracellular melanin content up to 10 uM after 3 days. The class given is functional, cell-based.
Details: not given
In a few lines:
(§1)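 Aliquots of 1 × 10^5 B16 2F2 cells in 1 mL incubated 3 days (72 h) across a triterpene concentration range, including 1.0 and 10 µM. Intracellular melanin content measured per previously described method. ED50 derived from dose-response curves of melanogenesis up-regulation.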
On to `C[C@H]1[C@H](C)CC[C@]2(C(=O)O)CC[C@]3(C)C(=CC[C@@H]4[C@@]5(C)CC[C@H](O)C(C)(C)[C@@H]5CC[C@]43C)[C@H]12` [URSOLIC ACID], for which the result was inactive.

As for `CC1(C)CC[C@]2(C(=O)O)CC[C@]3(C)C(=CC[C@@H]4[C@@]5(C)CC[C@H](O)C(C)(C)[C@@H]5CC[C@]43C)[C@@H]2C1` [OLEANOLIC_ACID], the outcome was inactive.

Another test relates to B16. Kind of test: Growth inhibition of mouse B16 2F2 cells after 3 days. Particulars: B16, 72 h. The class given is functional, cell-based. In outline: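 B16 2F2 melanoma subclone, 1 × 10^5 cells per 1 mL aliquot, exposed to a range of triterpene concentrations for 3 days. Viable cells counted as in earlier work. IC50 = concentration giving 50% growth inhibition.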
The IC50 is the midpoint of a concentration-inhibition curve. Higher therefore signals lower potency. On to `C[C@H]1[C@H](C)CC[C@]2(C(=O)O)CC[C@]3(C)C(=CC[C@@H]4[C@@]5(C)CC[C@H](O)C(C)(C)[C@@H]5CC[C@]43C)[C@H]12` [URSOLIC ACID], for which half-maximal inhibition (IC50) was put at 3.1 µM.

On to `C=C(C)[C@@H]1CC[C@]2(CO)CC[C@]3(C)[C@H](CC[C@@H]4[C@@]5(C)CC[C@H](O)C(C)(C)[C@@H]5CC[C@]43C)[C@@H]12` [BETULIN], for which inhibition was half-maximal at 27.4 µM (IC50).

For the compound `C=C(C)[C@@H]1CC[C@]2(C=O)CC[C@]3(C)[C@H](CC[C@@H]4[C@@]5(C)CC[C@H](O)C(C)(C)[C@@H]5CC[C@]43C)[C@@H]12` [BETULINALDEHYDE], the concentration for half-maximal inhibition (IC50) worked out at 6.4 µM.

For `C=C(C)[C@@H]1CC[C@]2(CO)CC[C@]3(C)[C@H](CC[C@@H]4[C@@]5(C)CCC(=O)C(C)(C)[C@@H]5CC[C@]43C)[C@@H]12` [BETULONE], the midpoint of inhibition, the IC50, lay at 29.3 µM.

The compound `C[C@H]1[C@H](C)CC[C@]2(C)CC[C@]3(C)C(=CC[C@@H]4[C@@]5(C)CCC(=O)C(C)(C)[C@@H]5CC[C@]43C)[C@H]12` registered an IC50 of 40.3 µM.

In the case of `C[C@H]1[C@H](C)CC[C@]2(C)CC[C@]3(C)C(=CC[C@@H]4[C@@]5(C)CC[C@H](O)C(C)(C)[C@@H]5CC[C@]43C)[C@H]12`, the midpoint of inhibition, the IC50, lay at 50 µM.

In the case of `C=C(C)[C@@H]1CC[C@]2(COC(C)=O)CC[C@]3(C)[C@H](CC[C@@H]4[C@@]5(C)CC[C@H](OC(C)=O)C(C)(C)[C@@H]5CC[C@]43C)[C@@H]12` [BETULIN DIACETATE], the IC50 is 36.8 µM.

Turning to `C=C(C)[C@@H]1CC[C@]2(C)CC[C@]3(C)[C@H](CC[C@@H]4[C@@]5(C)CC[C@H](O)C(C)(C)[C@@H]5CC[C@]43C)[C@@H]12` [LUPEOL], the IC50 was 38 µM.

In turn, `CC1(C)CC[C@]2(C(=O)O)CC[C@]3(C)C(=CC[C@@H]4[C@@]5(C)CC[C@H](O)C(C)(C)[C@@H]5CC[C@]43C)[C@@H]2C1` [OLEANOLIC_ACID] gave an IC50 of 4.8 µM.

As for `C=C(C)[C@@H]1CC[C@]2(C(=O)O)CC[C@]3(C)[C@H](CC[C@@H]4[C@@]5(C)CC[C@H](O)C(C)(C)[C@@H]5CC[C@]43C)[C@@H]12` [BETULINIC ACID], half-maximal inhibition (IC50) was put at 7.9 µM.

In turn, `CC1(C)CC[C@]2(C)CC[C@]3(C)C(=CC[C@@H]4[C@@]5(C)CC[C@H](O)C(C)(C)[C@@H]5CC[C@]43C)[C@@H]2C1` [beta-AMYRIN] yielded a half-maximal inhibitory concentration (IC50) of 48.8 µM.

Consider `C[C@H]1[C@H](C)CC[C@]2(CO)CC[C@]3(C)C(=CC[C@@H]4[C@@]5(C)CC[C@H](O)C(C)(C)[C@@H]5CC[C@]43C)[C@H]12` [UVAOL], for which inhibition was half-maximal at 46.8 µM (IC50).

For `C=C(C)[C@@H]1CC[C@]2(C=O)CC[C@]3(C)[C@H](CC[C@@H]4[C@@]5(C)CCC(=O)C(C)(C)[C@@H]5CC[C@]43C)[C@@H]12` [BETULONAL], the IC50 turned out to be 4.1 µM.

Regarding `CC1(C)CC[C@]2(C)CC[C@]3(C)C(=CC[C@@H]4[C@@]5(C)CCC(=O)C(C)(C)[C@@H]5CC[C@]43C)[C@@H]2C1`, half-maximal inhibition (IC50) was put at 38.7 µM.

Turning to `C=C(C)[C@@H]1CC[C@]2(C(=O)OC)CC[C@]3(C)[C@H](CC[C@@H]4[C@@]5(C)CC[C@H](O)C(C)(C)[C@@H]5CC[C@]43C)[C@@H]12` [METHYL BETULINATE], the IC50 was 4.9 µM.

Compound `CC1(C)CC[C@]2(CO)CC[C@]3(C)C(=CC[C@@H]4[C@@]5(C)CC[C@H](O)C(C)(C)[C@@H]5CC[C@]43C)[C@@H]2C1` [ERYTHRODIOL] yielded an IC50 of 33.4 µM.

For the compound `C=C(C)[C@@H]1CC[C@]2(C)CC[C@]3(C)[C@H](CC[C@@H]4[C@@]5(C)CCC(=O)C(C)(C)[C@@H]5CC[C@]43C)[C@@H]12` [LUPENONE], 25.4 µM corresponded to half-maximal inhibition (IC50).

With `C=C(C)[C@@H]1CC[C@]2(C)CC[C@]3(C)[C@H](CC[C@@H]4[C@@]5(C)CC[C@H](OC(C)=O)C(C)(C)[C@@H]5CC[C@]43C)[C@@H]12` [LUPENYL ACETATE], it took 22.7 µM to reach half-maximal inhibition (IC50).

For another test, the system named is B16. Kind of test: Induction of melanogenesis in mouse B16 2F2 cells assessed as intracellular melanin content after 3 days. Format: functional. Particulars: B16, 72 h, read-out: ED50 (the source's name). In outline:
as §1
With `C=C(C)[C@@H]1CC[C@]2(CO)CC[C@]3(C)[C@H](CC[C@@H]4[C@@]5(C)CC[C@H](O)C(C)(C)[C@@H]5CC[C@]43C)[C@@H]12` [BETULIN], the EC50 is 4.8 µM.

For the compound `C=C(C)[C@@H]1CC[C@]2(C=O)CC[C@]3(C)[C@H](CC[C@@H]4[C@@]5(C)CC[C@H](O)C(C)(C)[C@@H]5CC[C@]43C)[C@@H]12` [BETULINALDEHYDE], the EC50 worked out at 3.3 µM.

Turning to `C=C(C)[C@@H]1CC[C@]2(CO)CC[C@]3(C)[C@H](CC[C@@H]4[C@@]5(C)CCC(=O)C(C)(C)[C@@H]5CC[C@]43C)[C@@H]12` [BETULONE], the EC50 turned out to be 0.19 µM.

`C[C@H]1[C@H](C)CC[C@]2(C)CC[C@]3(C)C(=CC[C@@H]4[C@@]5(C)CCC(=O)C(C)(C)[C@@H]5CC[C@]43C)[C@H]12`: the EC50 was over 50 µM.

With `C[C@H]1[C@H](C)CC[C@]2(C)CC[C@]3(C)C(=CC[C@@H]4[C@@]5(C)CC[C@H](O)C(C)(C)[C@@H]5CC[C@]43C)[C@H]12`, the EC50 is over 50 µM.

As to `C=C(C)[C@@H]1CC[C@]2(COC(C)=O)CC[C@]3(C)[C@H](CC[C@@H]4[C@@]5(C)CC[C@H](OC(C)=O)C(C)(C)[C@@H]5CC[C@]43C)[C@@H]12` [BETULIN DIACETATE], the EC50 was determined as 3.4 µM.

Consider `C=C(C)[C@@H]1CC[C@]2(C)CC[C@]3(C)[C@H](CC[C@@H]4[C@@]5(C)CC[C@H](O)C(C)(C)[C@@H]5CC[C@]43C)[C@@H]12` [LUPEOL], for which the EC50 stood at 9.9 µM.

With `C=C(C)[C@@H]1CC[C@]2(C(=O)O)CC[C@]3(C)[C@H](CC[C@@H]4[C@@]5(C)CC[C@H](O)C(C)(C)[C@@H]5CC[C@]43C)[C@@H]12` [BETULINIC ACID], the EC50 is 4.1 µM.

Consider `CC1(C)CC[C@]2(C)CC[C@]3(C)C(=CC[C@@H]4[C@@]5(C)CC[C@H](O)C(C)(C)[C@@H]5CC[C@]43C)[C@@H]2C1` [beta-AMYRIN], for which the EC50 is over 50 µM.

Consider `C[C@H]1[C@H](C)CC[C@]2(CO)CC[C@]3(C)C(=CC[C@@H]4[C@@]5(C)CC[C@H](O)C(C)(C)[C@@H]5CC[C@]43C)[C@H]12` [UVAOL], for which the EC50 was over 50 µM.

Consider `C=C(C)[C@@H]1CC[C@]2(C=O)CC[C@]3(C)[C@H](CC[C@@H]4[C@@]5(C)CCC(=O)C(C)(C)[C@@H]5CC[C@]43C)[C@@H]12` [BETULONAL], for which the EC50 was determined as 0.35 µM.

Take `CC1(C)CC[C@]2(C)CC[C@]3(C)C(=CC[C@@H]4[C@@]5(C)CCC(=O)C(C)(C)[C@@H]5CC[C@]43C)[C@@H]2C1`: the EC50 was over 50 µM.

Take `C=C(C)[C@@H]1CC[C@]2(C(=O)OC)CC[C@]3(C)[C@H](CC[C@@H]4[C@@]5(C)CC[C@H](O)C(C)(C)[C@@H]5CC[C@]43C)[C@@H]12` [METHYL BETULINATE]: the EC50 is 2.5 µM.

Consider `CC1(C)CC[C@]2(CO)CC[C@]3(C)C(=CC[C@@H]4[C@@]5(C)CC[C@H](O)C(C)(C)[C@@H]5CC[C@]43C)[C@@H]2C1` [ERYTHRODIOL], for which the EC50 is over 50 µM.

Take `C=C(C)[C@@H]1CC[C@]2(C)CC[C@]3(C)[C@H](CC[C@@H]4[C@@]5(C)CCC(=O)C(C)(C)[C@@H]5CC[C@]43C)[C@@H]12` [LUPENONE]: the EC50 amounted to 0.35 µM.

Consider `C=C(C)[C@@H]1CC[C@]2(C)CC[C@]3(C)[C@H](CC[C@@H]4[C@@]5(C)CC[C@H](OC(C)=O)C(C)(C)[C@@H]5CC[C@]43C)[C@@H]12` [LUPENYL ACETATE], for which the EC50 is 7.5 µM.
